Columns and labels:
[1] = test system: Hepatitis C virus; experiment: Effective concentration against HCV RNA replication in a subgenomic replicon Huh7 cell line; type: functional, Hepacivirus hominis; conditions: Huh-7
How it was run: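 HCV replicon Clone A cells in log-phase growth exposed to various compound concentrations for 3 days. HCV RNA extracted and quantified by real-time PCR. EC90 is the concentration reducing HCV RNA by 90%.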

[2] = test system: Huh-7; experiment: Cytotoxic concentration against HCV RNA replication in a subgenomic replicon Huh7 cell line; type: functional; conditions: Homo sapiens

Work on `Cc1cc(=O)n2c3c1nnn3C[C@H]1O[C@@H]2[C@H](O)C1O` (single isomer, unassigned) yielded an EC90 [1] of 15.4 µM and a CC50 [2] of 22.6 µM.
`O=c1cc(NC2CC2)c2nnn3c2n1[C@@H]1O[C@H](C3)C(O)[C@H]1O` (single isomer, unassigned) gave an EC90 [1] of over 100 µM and a CC50 [2] of over 100 µM.
Work on `CNc1cc(=O)n2c3c1nnn3C[C@H]1O[C@@H]2[C@H](O)C1O` (single isomer, unassigned) yielded an EC90 [1] of 7.4 µM and a CC50 [2] of 4.6 µM.
`O=c1cc(NCCO)c2nnn3c2n1[C@@H]1O[C@H](C3)C(O)[C@H]1O` (single isomer, unassigned) showed an EC90 [1] of over 100 µM and a CC50 [2] of over 100 µM.
In the case of `O=c1ccc2nnn3c2n1[C@@H]1O[C@H](C3)C(O)[C@H]1O` (single isomer, unassigned), the EC90 [1] is reported as 79.8 µM and the CC50 [2] is reported as 30.6 µM.
For `CCCCNc1cc(=O)n2c3c1nnn3C[C@H]1O[C@@H]2[C@H](O)C1O` (single isomer, unassigned), the EC90 [1] was over 100 µM and the CC50 [2] was over 100 µM.
`O=c1cc(NCCCO)c2nnn3c2n1[C@@H]1O[C@H](C3)C(O)[C@H]1O` (single isomer, unassigned) showed an EC90 [1] of over 100 µM and a CC50 [2] of over 100 µM.
Work on `CCCNc1cc(=O)n2c3c1nnn3C[C@H]1O[C@@H]2[C@H](O)C1O` (single isomer, unassigned) yielded an EC90 [1] of over 100 µM and a CC50 [2] of over 100 µM.
With `O=c1c(Br)cc2nnn3c2n1[C@@H]1O[C@H](C3)C(O)[C@H]1O` (single isomer, unassigned) the EC90 [1] was 1.9 µM and the CC50 [2] was 1.5 µM.
In the case of `COCCNc1cc(=O)n2c3c1nnn3C[C@H]1O[C@@H]2[C@H](O)C1O` (single isomer, unassigned), the EC90 [1] is reported as 86.1 µM and the CC50 [2] is reported as 97.3 µM.
`Nc1cc(=O)n2c3c1nnn3C[C@H]1O[C@@H]2[C@H](O)C1O` (single isomer, unassigned) was tested, and the EC90 [1] was 29.7 µM and the CC50 [2] was 74.2 µM.
`CCNc1cc(=O)n2c3c1nnn3C[C@H]1O[C@@H]2[C@H](O)C1O` (single isomer, unassigned) was tested, and the EC90 [1] was over 100 µM and the CC50 [2] was over 100 µM.
In the case of `OC1[C@@H](O)[C@H]2O[C@@H]1Cn1nnc3ccc(=S)n2c31` (single isomer, unassigned), the EC90 [1] is reported as 10 µM and the CC50 [2] is reported as 11.9 µM.
For `CN(C)c1cc(=O)n2c3c1nnn3C[C@H]1O[C@@H]2[C@H](O)C1O` (single isomer, unassigned), the EC90 [1] was over 100 µM and the CC50 [2] was over 100 µM.
`O=c1c(Cl)cc2nnn3c2n1[C@@H]1O[C@H](C3)C(O)[C@H]1O` (single isomer, unassigned) gave an EC90 [1] of 2.1 µM and a CC50 [2] of 0.06 µM.

— ChEMBL document CHEMBL1140444, “Synthesis and structure-activity relationships of novel anti-hepatitis C agents: N3,5'-cyclo-4-(beta-D-ribofuranosyl)-vic-triazolo[4,5-b]pyridin-5-one derivatives” (2005)
